# Experimental data taken from the RNAGym collection of RNA variant scans (doi:10.1126/science.aae0568).
# Fewer inactive variants are shown than the library holds.
# B1: tRNA (parent)
# chain: GUUCCGUUGGCGUAAUGGUAACGCGUCUCCCUCCUAAGGAGAAGACUGCGGGUUCGAGUCCCGUACGGAACG
# Variants of: B1
# Test: yeast fitness relative to wild type (ratio to wild type); higher = fitter; tRNA-Arg(CCU), competitive growth, 37 C, YPD
# Procedure, shortened: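 Variants of the tRNA-Arg(CCU) gene, chemically synthesised with a 3% per-site mutation rate at 69 sites, were placed at the native genomic locus in Saccharomyces cerevisiae. The pooled strains were competed in YPD at 37°C for 24 hours in six parallel replicates. Gene amplicons from the start population and from each end population were read by 100-nucleotide paired-end sequencing. Darwinian fitness relative to wild type came from changes in genotype frequencies; genotypes needed ≥ 100 starting reads, and estimates < 0.5 were set to 0.5.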
row,Variant,yeast fitness
1,A36U C66U,0.686
2,A36U C55G U64G,≤ 0.5
3,C34G A37C,0.554
4,U35G C46U C62U,0.579
5,U35A A43G U64C,≤ 0.5
6,U35C G48C,0.973
7,A36U A43C C49A C55G,≤ 0.5
8,A37C U47G U53A,0.535
9,C34G C60G C62U,0.65
10,U35C G41C,0.718
11,U35A G44C,0.71
12,C34A A37G C66U,≤ 0.5
13,A36C A45C,0.763
14,C34A G38A,0.699
15,A36C U53C G56U,0.603
16,C34G A45U G50C A57C,≤ 0.5
17,U35A A36U C61U,≤ 0.5
18,A36C G38C A45G G50C,≤ 0.5
19,A36C A37C G51C,≤ 0.5
20,A36C C62G,0.575
21,C33U G52A A57U,≤ 0.5
22,C34G C49U C66U,0.557
23,U35A C49U U64A,≤ 0.5
24,U35C C61G A69G,≤ 0.5

row,Variant,yeast fitness
1,U35C A37C C62U A65C,≤ 0.5
2,C33U A43U C49G G50C C61U C66U,≤ 0.5
3,C34G G38C C66A A70U,≤ 0.5
4,C34G A40C C46G,0.562
5,A36C G52C C66U,0.54
6,A36C A40U,0.604
7,A36U G48C C66U,≤ 0.5
8,A36C C61G,0.609
9,C34A C49U U59C,≤ 0.5
10,A37C A42U C49A,≤ 0.5
11,A36G U54C C61U C66U,≤ 0.5
12,C34U G41A C55A,≤ 0.5
13,U35G A42G G56C,0.59
14,A37C C46G A70C,0.632
15,U35G A40G U54G,≤ 0.5
16,C34A U47C,0.646
17,A36C G48C,≤ 0.5
18,A36U A42C A43G U64C A70C,0.559
19,U35C G50A G67A,≤ 0.5
20,C34G A42U,0.621
21,A36G A45U C49U,0.882
22,C34U G38C,0.605
23,A37C A42C C66U,0.712
24,A36G A42G,0.797

row,Variant,yeast fitness
1,A36C A45C G48A A65C,≤ 0.5
2,A36G A65G A70G,0.639
3,U35C A37G C60U,≤ 0.5
4,A36U A42U,0.71
5,C33U G44A C61U,0.675
6,A36C G48C U54G,≤ 0.5
7,A37G A42U,0.787
8,A36C A70U,0.703
9,C34G G63A A70C,≤ 0.5
10,A36G U47A,0.789
11,U35A A37G A43C U54C,≤ 0.5
12,A36C C49A U64C,0.767
13,U35A C55U A65G,≤ 0.5
14,A36C C49U C55U,0.643
15,C34U G58C A69U,≤ 0.5
16,C34G U53C C55G,≤ 0.5
17,C34U A69C,0.774
18,U35C,0.817
19,U35G,0.676
20,U35A,0.715
21,U35C A45C C49G A57U G63A,≤ 0.5
22,A36C C49U C55U C60U,≤ 0.5
23,A37C G52C C66G,≤ 0.5
24,A37G C46U U59G,0.508

row,Variant,yeast fitness
1,A36G A42G C49G,≤ 0.5
2,C34G U54A,0.563
3,C34G G50A,0.644
4,A36G G50A,0.898
5,U35A A69C A70C,0.535
6,C34U G56A A70G,≤ 0.5
7,C34G U47A G67A,≤ 0.5
8,C34U G41C C60U,≤ 0.5
9,C34U G41C C60A,≤ 0.5
10,A37C U53C U64A,0.679
11,U35C A40U A42G U47C,0.601
12,C34G G51C,0.609
13,C34G G51A,0.94
14,A37C A40C G41C,0.579
15,C34U A40C C62U A65U,≤ 0.5
16,A37C A42U,0.809
17,A36U U54A U64C A69U,≤ 0.5
18,C34G A43U C61G,0.614
19,A37G A70C,0.76
20,C33U A36C U64C,0.648
21,C33U A36C A40U,0.609
22,C34U G41C A69G,≤ 0.5
23,A36G A37C A45C C46G,0.554
24,A36G G56A A69U,0.718

row,Variant,yeast fitness
1,A36U A45U U53A,0.554
2,A36U A65U,0.597
3,A36U A65C,0.596
4,U35C A37U A42G G51A,≤ 0.5
5,C33U C34G,0.648
6,C34A C62U,0.785
7,A36U A45C G63C,0.614
8,C34A U47C G51A,0.53
9,C34G G67A,0.596
10,A36G C66G,0.689
11,C34U A36C U53C G67A,≤ 0.5
12,U35C A45C C49G G56A A57U G63A,≤ 0.5
13,A36G A37G,0.816
14,A36G A37U,0.718
15,U35C A45U C49A C66U,≤ 0.5
16,U35C G44A G48C C55G A69U,≤ 0.5
17,C34A U47A C61A,≤ 0.5
18,A36G G56A G58C,0.694
19,A36U G48A G50U A57U,≤ 0.5
20,A36U C55U G56A,0.864
21,C34G A43U G48C,≤ 0.5
22,U35G G38A G52C,0.678
23,C33U A43G G48C,≤ 0.5
24,A36C G48A A57U,≤ 0.5

row,Variant,yeast fitness
1,A37C A42C C55U,0.597
2,A36U G58A,0.624
3,A37C C46U A69U,0.7
4,C34A A37U G44A G51A C55A,0.603
5,C33U G39C U59C C61A C62U,≤ 0.5
6,C33U U47G C49U,0.581
7,A36C C46U U53A,0.639
8,A37G C46A,0.774
9,U35A A42C C46U,0.521
10,A36C G67A,0.607
11,U35A C49G C66G,≤ 0.5
12,C34G G44C,0.652
13,A36G C49U,1.02
14,C33U U54C C61G,≤ 0.5
15,C33U G48A A69C,0.705
16,A36U A40G,0.549
17,A37C A45C,0.758
18,U35C G58C,0.883
19,C33U A40U G56C,≤ 0.5
20,A37C G56C,0.6
21,C33U A43U C49G G50C C61U U64C C66U,≤ 0.5
22,U35C C46U G51C G63A,0.619
23,A36C C66A,≤ 0.5
24,A37C C49U,0.848

row,Variant,yeast fitness
1,C34G A37G G38A G50A,≤ 0.5
2,U35C A45C C49G,0.562
3,A36C C55U G68C,≤ 0.5
4,A37C C46U U59A,≤ 0.5
5,U35G A40G C49G,≤ 0.5
6,A36U G48U C66A,≤ 0.5
7,U35A U53C,≤ 0.5
8,A37C G63C C66U,≤ 0.5
9,C33U C62G A69C,0.595
10,A37C A70G,0.769
11,C33U A45G C49A U53A,≤ 0.5
12,U35A A40U,0.718
13,C34G A37C C60G A65U,≤ 0.5
14,A36U A45G G67A,≤ 0.5
15,C34U A40C A42C G48A C61G G67C G68A,≤ 0.5
16,A37C C60G C62G,≤ 0.5
17,C33U A43U C49G G50C C61U,≤ 0.5
18,C33U A36U A43C A69C,0.674
19,A37G A45G,0.707
20,C34A U54A,≤ 0.5
21,A36C C55U,0.675
22,A36U G44C A45U C62U G68A,0.789
23,A37C A40G U47C,≤ 0.5
